Results filed as inconclusive are left out. Activity calls are given as the source filed them.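 Rule for the calls, unless noted: active = viability increase at or above a cutoff of the median across tested compounds plus 3 SD (cut at about 8.5% in these data, passing the limit was not always enough); inconclusive = some gains above the cutoff, reason not given; inactive = the rest.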
Legend:
[1] = OD615 S. cerevisiae growth inhibition, permissive medium, pilot counter-assay, permissive growth control for S. cerevisiae lifespan shortening project (AID 705;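 active = growth inhibition above 25% in both replicates, a cutoff set 3 SD above the mean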); settings: OD615, 24 h, at 10 µM, active compounds read high
How it was run: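 assay system = Saccharomyces cerevisiae strain carrying genetically modified DeaD replicative-lifespan system | technique = absorbance (optical density) at 615 nm | buffer or medium = permissive raffinose/galactose medium | timing = cells pre-grown 4 h, then 24 h compound exposure, 30 °C humidified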

[2] = Restrictive medium S. cerevisiae growth inhibition, OD615, pilot screen of yeast lifespan reduction project, restrictive growth control (AID 706;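 active = growth inhibition above a set limit, 3 SD over mean compound inhibition, in both replicates, cut at about 43% in these data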;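 note: modified DeaD lifespan yeast strain shifted to restrictive glucose medium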); settings: OD615, 48 h, at 10 µM, active compounds read high
How it was run: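 System: modified S. cerevisiae. Buffer or medium: CSMM-D glucose medium. Incubation: 4 h pre-growth plus 48 h compound exposure, 30 °C. Detection: absorbance (optical density) measured at 615 nm.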

[3] = viability gain of MRP-1-high H69AR cells under doxorubicin, pilot screen, MRP-1 activator project, CellTiter-Glo, duplicate (AID 807); settings: H69AR viability with doxorubicin, CellTiter-Glo luminescence; at 10 µM; active compounds read high;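 note: compound pretreatment 18-22 h then 72 h combined with doxorubicin; 0% = doxorubicin alone and 100% = vehicle without doxorubicin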
[4] = growth suppression of beta-catenin knockout HCT116, pilot screen, human colon tumor cells (AID 823;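 active = cell viability at or below a set limit in both duplicate runs, the limit being the all-compound median minus 4 SD, cut at about 23% in these data, passing the limit was not always enough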;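 note: 0% = wells killed by 20 µM Hyamine and 100% = untreated DMSO cell wells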); settings: CellTiter-Glo, 60 h, at 10 µM, active compounds read low
[5] = growth suppression of PTEN-deleted HCT116, pilot screen, cell-based, HCT116 clonal line, CellTiter-Glo (AID 824;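 active = viability at or below 27.92% in each of two runs, the all-compound median minus 4 SD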;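 note: 0% = 20 µM Hyamine control and 100% = vehicle cell control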); settings: 60 h, at 10 µM, active compounds read low
[6] = inhibitors of the yeast RAM network, pilot screen, dse1pr::URA3 reporter, 5-FOA selection (AID 869;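 active = inhibition over a set limit, the all-compound mean plus 3 SD, in both replicate runs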;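 note: 0% = DMSO wells with no growth and 100% = 10 µM 1-NA-PP1 with full growth; RAM network block rescues cells from 5-FOA so hits raise OD615 growth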); settings: S. cerevisiae dse1pr::URA3 5-FOA growth, OD615, 2 d; at 10 µM; active compounds read high; strain carries analog-sensitive mutant Cbk1 kinase
[7] = RAM signaling pathway blockade in yeast – S. cerevisiae, Pdr1DBD-CYC8 efflux-inhibited sensitized strain, primary screen (AID 1298;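 active = RAM network inhibition above 8.4% in each of two replicates, 3 SD over the compound average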;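 note: 0% = DMSO untreated cells without growth and 100% = 10 µM 1-NA-PP1 full growth; higher means more yeast growth rescued from 5-FOA killing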); settings: S. cerevisiae cbk1-as DSE1-URA3 strain, 5-FOA growth OD615, 2 d; at 50 µM; active compounds read high

CC(C)(C)NC(=O)C1CN(S(=O)(=O)c2ccccc2)CCN1S(=O)(=O)c1ccccc1 (configuration not stated)
inactive: growth inhibition [1] 5.33% | growth inhibition [2] -4.14% | viability increase [3] -1.07% | viability [4] 97.3% | viability [5] 97.1% | inhibition [6] 2.74% | RAM network inhibition [7] 2.81%

COc1ccc(C2C3=C(CC(c4ccco4)CC3=O)Nc3ccccc3N2C(C)=O)cc1 (configuration not stated)
inactive: growth inhibition [1] -19% | growth inhibition [2] -16.4% | viability increase [3] -2.47% | viability [4] 93.5% | viability [5] 102% | inhibition [6] 1.25% | RAM network inhibition [7] 0.96%

CCOC(=O)CC1C(=O)NCCN1C(=O)c1cc2c(=O)n3ccccc3nc2s1 (configuration not stated)
inactive: growth inhibition [1] -13.7% | growth inhibition [2] 0.575% | viability increase [3] 1.22% | viability [4] 95.3% | viability [5] 95.5% | inhibition [6] 1% | RAM network inhibition [7] 6.8%

OC(CN1C2=NCCCN2c2ccccc21)c1ccc(Cl)cc1 (configuration not stated)
inactive: growth inhibition [1] -8.91% | growth inhibition [2] 2.81% | viability increase [3] -4.02% | viability [4] 73.8% | viability [5] 76.1% | inhibition [6] 1.26% | RAM network inhibition [7] 3.02%

CCn1c(SCC(=O)N2CCN(c3ccccc3)CC2)nc2c(c1=O)SC(C)C2 (configuration not stated)
inactive: growth inhibition [1] -13.4% | growth inhibition [2] -10.2% | viability increase [3] -2.66% | viability [4] 88.5% | viability [5] 78.4% | inhibition [6] 1.4% | RAM network inhibition [7] 2.11%

CC1CCc2c(sc3ncnc(NCCN4CCOCC4)c23)C1 (configuration not stated)
inactive: growth inhibition [1] -7.6% | growth inhibition [2] -5.73% | viability increase [3] -6.47% | viability [4] 96.4% | viability [5] 95% | inhibition [6] 1.02% | RAM network inhibition [7] 5.28%

CCC(=O)Nc1nnc(-c2ccc(OC)cc2)o1
inactive: growth inhibition [1] -8.21% | growth inhibition [2] -11.8% | viability increase [3] -1.1% | viability [4] 103% | viability [5] 98.4% | inhibition [6] 1.01% | RAM network inhibition [7] -0.04%

CC(C)OC(=O)c1nnc(Cc2ccc(Cl)cc2)o1
inactive: growth inhibition [1] -6.46% | growth inhibition [2] 9.87% | viability increase [3] 0.7% | viability [4] 102% | viability [5] 102% | inhibition [6] -0.06% | RAM network inhibition [7] 1.93%

Cc1ccc(F)c(NC(=O)C2CCCCC2C(=O)O)c1 (configuration not stated)
inactive: growth inhibition [1] 1.12% | growth inhibition [2] -20.6% | viability increase [3] -2.22% | viability [4] 90.7% | viability [5] 94% | inhibition [6] 0.145% | RAM network inhibition [7] 2.88%

O=C(c1ccc2c(c1)C(=O)N(Cc1ccco1)C2O)N1CCOCC1 (configuration not stated)
inactive: growth inhibition [1] 1% | growth inhibition [2] -5.05% | viability increase [3] -2.58% | viability [4] 109% | viability [5] 98.3% | inhibition [6] 2.12% | RAM network inhibition [7] 1.94%

CN(C)S(=O)(=O)c1ccc(C(=O)Nc2ccc(Cl)cc2)cc1
inactive: growth inhibition [1] -3.1% | growth inhibition [2] -5.55% | viability increase [3] -1.63% | viability [4] 77.5% | viability [5] 88.8% | inhibition [6] 2.33% | RAM network inhibition [7] 3.74%

O=C(O)CC1SC(=Nc2ccccc2)N(c2ccccc2)C1=O (configuration not stated)
inactive: growth inhibition [1] -21.4% | growth inhibition [2] -13.2% | viability increase [3] -1.21% | viability [4] 98.1% | viability [5] 99.4% | inhibition [6] 1.24% | RAM network inhibition [7] 2.93%

Cc1cc(Nc2ccc(C(C)C)cc2)n2ncnc2n1
inactive: growth inhibition [1] -6.6% | growth inhibition [2] 7.39% | viability increase [3] -0.35% | viability [4] 95.2% | viability [5] 85.2% | inhibition [6] 0.465% | RAM network inhibition [7] 5.75%

Cc1nnc(Nc2ccc3c(c2)OCO3)c2ccccc12
inactive: growth inhibition [1] -10.6% | growth inhibition [2] -15.2% | viability increase [3] -3.25% | viability [4] 92% | viability [5] 91.7% | inhibition [6] 0.365% | RAM network inhibition [7] 4.96%

CCSc1nnc(-c2ccc(Cl)cc2Cl)o1
inactive: growth inhibition [1] -10.3% | growth inhibition [2] -5.92% | viability increase [3] -5.13% | viability [4] 83.5% | viability [5] 85.4% | inhibition [6] 1.65% | RAM network inhibition [7] 2.2%

O=C(CC1Sc2ccccc2NC1=O)Nc1cccc(C(=O)O)c1 (configuration not stated)
inactive: growth inhibition [1] 0.01% | growth inhibition [2] 8.77% | viability increase [3] -0.43% | viability [4] 101% | viability [5] 87% | inhibition [6] 1.14% | RAM network inhibition [7] 4.51%

CCC(=O)Nc1nc2ccccc2n1CCN1CCOCC1
inactive: growth inhibition [1] -9.48% | growth inhibition [2] -0.375% | viability increase [3] -2.15% | viability [4] 98.6% | viability [5] 99.3% | inhibition [6] -0.285% | RAM network inhibition [7] 5.41%

CCc1ccccc1NC(=O)c1cc(C2CC2)on1
inactive: growth inhibition [1] -12.1% | growth inhibition [2] 6.47% | viability increase [3] -0.65% | viability [4] 93.2% | viability [5] 91.8% | inhibition [6] 0.045% | RAM network inhibition [7] 3.34%

O=C(c1cccc(C(=O)N2CCc3ccccc32)n1)N1CCc2ccccc21
inactive: growth inhibition [1] -9.26% | growth inhibition [2] -3.99% | viability increase [3] -5.2% | viability [4] 83.3% | viability [5] 84.4% | inhibition [6] 0.515% | RAM network inhibition [7] 6.13%

Cc1cc2n(c1)CCn1c(C)ccc1-2
inactive: growth inhibition [1] 18.4% | growth inhibition [2] 14.5% | viability increase [3] -2.98% | viability [4] 97.8% | viability [5] 96.9% | inhibition [6] 1.99% | RAM network inhibition [7] 2.57%

Cc1cc(Nc2ccc(F)cc2C)n2ncnc2n1
inactive: growth inhibition [1] -3.29% | growth inhibition [2] -0.445% | viability increase [3] 0.05% | viability [4] 108% | viability [5] 101% | inhibition [6] 1.8% | RAM network inhibition [7] 5.54%

O=C(Cc1cc(=O)[nH]c(=O)[nH]1)N1CCC(Cc2ccccc2)CC1
inactive: growth inhibition [1] 0.795% | growth inhibition [2] -5.47% | viability increase [3] -0.99% | viability [4] 96% | viability [5] 94.2% | inhibition [6] 1.33% | RAM network inhibition [7] 3.92%

Cc1ccc(-c2nc(CS(=O)(=O)CC(=O)NCCCN3CCN(C)CC3)c(C)o2)cc1
inactive: growth inhibition [1] -9.1% | growth inhibition [2] -15.2% | viability increase [3] 0.53% | viability [4] 89.4% | viability [5] 94.7% | inhibition [6] 1.34% | RAM network inhibition [7] -0.16%

COc1ccc(C(=O)NCc2cn3ccsc3n2)cc1OC
inactive: growth inhibition [1] -9.73% | growth inhibition [2] -1.42% | viability increase [3] -1.54% | viability [4] 105% | viability [5] 94.6% | inhibition [6] 2.29% | RAM network inhibition [7] 2.63%

CC(C)C(=O)Nc1ccc(Nc2ccccc2)cc1
inactive: growth inhibition [1] -3.29% | growth inhibition [2] -8.34% | viability increase [3] 0.79% | viability [4] 105% | viability [5] 104% | inhibition [6] 0.87% | RAM network inhibition [7] 2.52%

Cc1noc(NS(=O)(=O)c2ccc(NC(=O)CSc3nc4c(cc3C#N)CCC4)cc2)c1C
active: growth inhibition [2] 48%
inactive: growth inhibition [1] 4.79% | viability increase [3] 1.01% | viability [4] 107% | viability [5] 98.3% | inhibition [6] 0.805% | RAM network inhibition [7] 8.22%

COc1ccc(/C(N)=C/C(=O)C(C)(C)C)cc1
inactive: growth inhibition [1] -14.2% | growth inhibition [2] -11.6% | viability increase [3] 0.55% | viability [4] 96.1% | viability [5] 98.2% | inhibition [6] 2.5% | RAM network inhibition [7] 4.84%

CN1CCN(CCCNC(=O)c2cn(C)c3ccc(S(=O)(=O)N(C)C)cc3c2=O)CC1
inactive: growth inhibition [1] -0.94% | growth inhibition [2] 2.12% | viability increase [3] -0.23% | viability [4] 103% | viability [5] 103% | inhibition [6] -0.355% | RAM network inhibition [7] 5.1%

CN(Cc1ccccc1)c1nc2c(c(=O)n(C)c(=O)n2C)n1CCSc1ncccn1
inactive: growth inhibition [1] -11.7% | growth inhibition [2] -3.17% | viability increase [3] -2.71% | viability [4] 93.8% | viability [5] 87.1% | inhibition [6] 1.42% | RAM network inhibition [7] 3.63%

O=C(O)c1c(F)c(F)c(F)c(F)c1-c1ccc(Cl)cc1
inactive: growth inhibition [1] -20% | growth inhibition [2] -19.6% | viability increase [3] -1.76% | viability [4] 98.9% | viability [5] 98.9% | inhibition [6] -0.105% | RAM network inhibition [7] 5.79%

CS(=O)(=O)n1nc(C(=O)N2CCOCC2)nc1N
inactive: growth inhibition [1] -10% | growth inhibition [2] -18.6% | viability increase [3] 0.47% | viability [4] 103% | viability [5] 98.4% | inhibition [6] 2.68% | RAM network inhibition [7] 5.4%

CCC(C)NC(=O)CS(=O)Cc1nc(-c2ccccc2C)oc1C (configuration not stated)
inactive: growth inhibition [1] 1.69% | growth inhibition [2] 12.7% | viability increase [3] -2.38% | viability [4] 96.1% | viability [5] 95.2% | inhibition [6] 1.9% | RAM network inhibition [7] 9.39%

Cc1ccc(-c2ccc(CCC(=O)O)n2CC(=O)O)cc1
inactive: growth inhibition [1] -3.08% | growth inhibition [2] -11.2% | viability increase [3] -1.34% | viability [4] 98.7% | viability [5] 107% | inhibition [6] 1.36% | RAM network inhibition [7] 1.3%

COC(=O)c1nc2n(n1)C(c1cccc(Cl)c1)C1=C(CC(C)(C)CC1=O)N2 (configuration not stated)
inactive: growth inhibition [1] 2.12% | growth inhibition [2] -2.75% | viability increase [3] -2.72% | viability [4] 98.7% | viability [5] 99.8% | inhibition [6] 0.75% | RAM network inhibition [7] -0.77%

COc1ccc2nc(N3CCCC(C(=O)NCCCN4CCN(C)CC4)C3)sc2c1 (configuration not stated)
inactive: growth inhibition [1] -5.12% | growth inhibition [2] -11.4% | viability increase [3] -2.35% | viability [4] 96.9% | viability [5] 89.5% | inhibition [6] 1.98% | RAM network inhibition [7] 8.59%

COc1ccc(C2CC3CC(c4ccccc4)N2O3)cc1 (configuration not stated)
inactive: growth inhibition [1] -3.88% | growth inhibition [2] -2.38% | viability increase [3] -1.22% | viability [4] 89.3% | viability [5] 93.5% | inhibition [6] 2.11% | RAM network inhibition [7] 4.21%
